Reference: ChEMBL document CHEMBL1158578, “Phloroglucinols from the argentine ferns Elaphoglossum gayanum and E. piloselloides” (2010)

Legend:
Assay type in all cases: functional
[1] = test system: Biomphalaria peregrina; assay: Molluscicidal activity against Biomphalaria peregrina assessed as mortality at 10 ppm after 24 hrs
Procedure, shortened: (§1)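 Snails (Biomphalaria peregrina) exposed for 24 h to test samples at 50, 20, 10, 5 and 2.5 ppm, with 21 snails per concentration. Mortality was recorded as a percentage. LD50 and LD90 were calculated from the mortality data by probit analysis. CuSO4 at 10 ppm served as the positive control, alongside an untreated control.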

[2] = test system: Biomphalaria peregrina; assay: Molluscicidal activity against Biomphalaria peregrina after 24 hrs; procedure, shortened: as §1
[3] = test system: Biomphalaria peregrina; assay: Molluscicidal activity against Biomphalaria peregrina assessed as mortality at 2.5 ppm after 24 hrs; procedure, shortened: as §1
[4] = test system: Biomphalaria peregrina; assay: Molluscicidal activity against Biomphalaria peregrina assessed as mortality at 5 ppm after 24 hrs; procedure, shortened: as §1

**Q.** How did the Activity [1] turn out when `CCCC(=O)C1=C(O)C(C)(CC=C(C)C)C(O)=C(Cc2c(O)c(O)cc(OC)c2C(=O)CCC)C1=O` (stereo not given) [ELAPHOPILOSIN D] was run?
**A.** The Activity was 81%.

**Q.** What about the LD90 [2] of the same compound?
**A.** The LD90 was 22.8 µM.

**Q.** And the LC50 ([2]; Biomphalaria peregrina, 24 h, read-out: LD50 (the source's name))?
**A.** Its LC50 is 14.4 µM.

**Q.** What about the Activity [3] of the same compound?
**A.** The Activity was 10%.

**Q.** What about the Activity [4] of the same compound?
**A.** The Activity was 24%.
